From ChEMBL document CHEMBL4477216, “Discovery and Optimization of Small Molecule Splicing Modifiers of Survival Motor Neuron 2 as a Treatment for Spinal Muscular Atrophy” (J Med Chem, 2016) come the findings set out here.

Assay [1] concerns Mus musculus. Nature of the assay: In vivo inhibition of mRNA splicing of human SMN2 exon 7 in FVB.Cg-Tg(SMN2 delta 7 exon)4299Ahmb Tg(SMN2)89Ahmb Smn1tm1Msd/J mouse assessed as increase in SMN protein level in quadriceps at 1 mg/kg, ip qd administered on postnatal day 3 to day 9 by HTRF assay relative to control. Format: functional. Also on record: scale not given: the % may be the effect or the level left. A digest of the protocol: (§1)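 Homozygous Δ7 SMA mice were dosed IP once daily from PND3 to PND9 with compound or vehicle (100% DMSO solution, 2.5 mL/kg). Brain, spinal cord and quadriceps were homogenized in RIPA buffer with protease inhibitors. SMN was read by HTRF (anti-SMN d2 and Kryptate antibodies, overnight rt, 665/620 nm) and normalized to BCA total protein. Values are % change versus vehicle ±SD; 5-11 mice per group.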
(In general: Time-resolved FRET reads energy transfer from a long-lived donor to a nearby acceptor.)

In assay [2] the test system is Mus musculus. Nature of the assay: In vivo inhibition of mRNA splicing of human SMN2 exon 7 in FVB.Cg-Tg(SMN2 delta 7 exon)4299Ahmb Tg(SMN2)89Ahmb Smn1tm1Msd/J mouse assessed as median survival time at 0.1 mg/kg/day, ip administered on postnatal day 3 to day 23 (reference value: 14 days). Format: functional.
In assay [3] the test system is Mus musculus. Put plainly: In vivo inhibition of mRNA splicing of human SMN2 exon 7 in FVB.Cg-Tg(SMN2 delta 7 exon)4299Ahmb Tg(SMN2)89Ahmb Smn1tm1Msd/J mouse assessed as increase in SMN protein level in quadriceps at 3 mg/kg, ip qd administered on postnatal day 3 to day 9 by HTRF assay relative to control. Format: functional. Also on record: scale not given: the % may be the effect or the level left. A digest of the protocol: as §1

The subject of assay [4] is Mus musculus. Put plainly: In vivo inhibition of mRNA splicing of human SMN2 exon 7 in FVB.Cg-Tg(SMN2 delta 7 exon)4299Ahmb Tg(SMN2)89Ahmb Smn1tm1Msd/J mouse assessed as median survival time at 0.3 mg/kg/day, ip administered on postnatal day 3 to day 23 (reference value: 14 days). Format: functional.
Assay [5] has as its system Mus musculus. Nature of the assay: In vivo inhibition of mRNA splicing of human SMN2 exon 7 in FVB.Cg-Tg(SMN2 delta 7 exon)4299Ahmb Tg(SMN2)89Ahmb Smn1tm1Msd/J mouse assessed as increase in SMN protein level in brain at 1 mg/kg, ip qd administered on postnatal day 3 to day 9 by HTRF assay relative to control. It is filed as functional. Also on record: scale not given: the % may be the effect or the level left. A digest of the protocol:
as §1

Assay [6] relates to Mus musculus. Nature of the assay: In vivo inhibition of mRNA splicing of human SMN2 exon 7 in FVB.Cg-Tg(SMN2 delta 7 exon)4299Ahmb Tg(SMN2)89Ahmb Smn1tm1Msd/J mouse assessed as median survival time at 0.6 mg/kg/day, po bid administered on postnatal day 24 (reference value: 14 days). Format: functional.
In assay [7] the test system is Mus musculus. Nature of the assay: In vivo inhibition of mRNA splicing of human SMN2 exon 7 in FVB.Cg-Tg(SMN2 delta 7 exon)4299Ahmb Tg(SMN2)89Ahmb Smn1tm1Msd/J mouse assessed as increase in SMN protein level in spinal cord at 1 mg/kg, ip qd administered on postnatal day 3 to day 9 by HTRF assay relative to control. Format: functional. Also on record: scale not given: the % may be the effect or the level left. A digest of the protocol:
as §1

Assay [8] has as its system Mus musculus. Nature of the assay: In vivo inhibition of mRNA splicing of human SMN2 exon 7 in FVB.Cg-Tg(SMN2 delta 7 exon)4299Ahmb Tg(SMN2)89Ahmb Smn1tm1Msd/J mouse assessed as median survival time at 2 mg/kg/day, po bid administered on postnatal day 24 (reference value: 14 days). Format: functional.
Assay [9] concerns Mus musculus. Put plainly: In vivo inhibition of mRNA splicing of human SMN2 exon 7 in FVB.Cg-Tg(SMN2 delta 7 exon)4299Ahmb Tg(SMN2)89Ahmb Smn1tm1Msd/J mouse assessed as median survival time at 6 mg/kg/day, po bid administered on postnatal day 24 (reference value: 14 days). It is filed as functional.
Assay [10] relates to Mus musculus. Nature of the assay: In vivo inhibition of mRNA splicing of human SMN2 exon 7 in FVB.Cg-Tg(SMN2 delta 7 exon)4299Ahmb Tg(SMN2)89Ahmb Smn1tm1Msd/J mouse assessed as increase in SMN protein level in quadriceps at 0.03 mg/kg, ip qd administered on postnatal day 3 to day 9 by HTRF assay relative to control. It is filed as functional. Also on record: scale not given: the % may be the effect or the level left. A digest of the protocol: as §1

Assay [11] deals with Mus musculus. Nature of the assay: In vivo inhibition of mRNA splicing of human SMN2 exon 7 in FVB.Cg-Tg(SMN2 delta 7 exon)4299Ahmb Tg(SMN2)89Ahmb Smn1tm1Msd/J mouse assessed as increase in SMN protein level in spinal cord at 0.03 mg/kg, ip qd administered on postnatal day 3 to day 9 by HTRF assay relative to control. It is filed as functional. Also on record: scale not given: the % may be the effect or the level left. A digest of the protocol:
as §1

Assay [12] is filed under the species Homo sapiens. Put plainly: Inhibition of mRNA splicing of SMN2 exon 7 in GM03813 fibroblasts derived from SMA patient assessed as compound concentration required to increase SMN protein level by 1.5 times after 24 hrs by HTRF assay.
In assay [13] the test system is Mus musculus. Nature of the assay: In vivo inhibition of mRNA splicing of human SMN2 exon 7 in FVB.Cg-Tg(SMN2 delta 7 exon)4299Ahmb Tg(SMN2)89Ahmb Smn1tm1Msd/J mouse assessed as increase in SMN protein level in brain at 0.03 mg/kg, ip qd administered on postnatal day 3 to day 9 by HTRF assay relative to control. Format: functional. Also on record: scale not given: the % may be the effect or the level left. A digest of the protocol: as §1

In assay [14] the test system is Mus musculus. Put plainly: In vivo inhibition of mRNA splicing of human SMN2 exon 7 in FVB.Cg-Tg(SMN2 delta 7 exon)4299Ahmb Tg(SMN2)89Ahmb Smn1tm1Msd/J mouse assessed as median survival time at 1 mg/kg/day, ip administered on postnatal day 3 to day 23 (reference value: 14 days). Format: functional.
Assay [15] deals with Mus musculus. Put plainly: In vivo inhibition of mRNA splicing of human SMN2 exon 7 in FVB.Cg-Tg(SMN2 delta 7 exon)4299Ahmb Tg(SMN2)89Ahmb Smn1tm1Msd/J mouse assessed as median survival time at 20 mg/kg/day, po bid administered on postnatal day 24 (reference value: 14 days). Format: functional.
The species entered for assay [16] is Homo sapiens. Put plainly: Inhibition of mRNA splicing of human SMN2 exon 7 transfected in HEK293H cells assessed as compound concentration required to increase full-length SMN2 mRNA level by 1.5 times after 24 hrs by RT-qPCR analysis relative to GAPDH. It is filed as cell-based. A digest of the protocol:
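HEK293H cells stably carrying the SMN2 minigene (exon 6 to 5' exon 8 fused to firefly luciferase) were plated and held for 6 h, then treated 24 h in duplicate at varying concentrations (0.5% DMSO). Full-length minigene mRNA and GAPDH were quantified by TaqMan RT-qPCR using actual PCR efficiencies. Results were normalized to GAPDH and DMSO and expressed as fold change versus DMSO.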
On the technique in general: Quantitative PCR measures a nucleic acid by following its amplification.

Assay [17] concerns Mus musculus. Nature of the assay: In vivo inhibition of mRNA splicing of human SMN2 exon 7 in FVB.Cg-Tg(SMN2 delta 7 exon)4299Ahmb Tg(SMN2)89Ahmb Smn1tm1Msd/J mouse assessed as median survival time at 3 mg/kg/day, ip administered on postnatal day 3 to day 23 (reference value: 14 days). It is filed as functional.

Some results are limits rather than exact numbers.

As to `Cc1cn2cc(-c3cc4ccc(N5CCN(C)CC5)cc4c(=O)o3)nc2c(C)n1`, the Activity is given as 343% in the assay on Mus musculus [1], 517% in the assay on Mus musculus [3], 345% in the assay on Mus musculus [5] and 203% in the assay with Mus musculus [7]. Also, the MST with Mus musculus [2], in the assay with Mus musculus [4], with Mus musculus [6] and in the assay on Mus musculus [8] was more than 100 days each time.

In the case of `CCN1CCN(c2ccc3cc(-c4cn5cc(C)nc(C)c5n4)c(=O)oc3c2)C[C@@H]1C`, the MST is 34 days in the assay on Mus musculus [2]; more than 150 days with Mus musculus [9]; more than 55 days with Mus musculus [4]; more than 150 days with Mus musculus [14]; 34 days in the assay on Mus musculus [6]; more than 55 days in the assay on Mus musculus [8]. Moreover, the results for the Activity in the assay on Mus musculus [10], with Mus musculus [11] and in the assay on Mus musculus [13] were -3%, 7% and -10%, respectively. The EC1.5 in the assay filed under Homo sapiens [12] came out at 44 nM.

For `Cc1cn2nc(-c3cc(=O)n4cc(N5CCN(C)CC5)ccc4n3)cc2c(C)n1`, the Activity in the assay on Mus musculus [1] turned out to be 129%; with Mus musculus [3] it was 218%; with Mus musculus [5], 149%; with Mus musculus [7], 123%. Further, the MST in the assay on Mus musculus [9] was 45 days; in the assay with Mus musculus [15], more than 190 days; in the assay on Mus musculus [14] it was 45 days; in the assay with Mus musculus [17] it was more than 190 days. Further, the EC1.5 in the assay listed under Homo sapiens [12] was 160 nM; in the assay filed under Homo sapiens [16] it was 35 nM.
